ChEMBL document CHEMBL1131188, “Synthesis and cytotoxicity of 2-methyl-4, 9-dihydro-1-substituted-1H-imidazo[4,5-g]quinoxaline-4,9-diones and 2,3-disubstituted-5,10-pyrazino[2,3-g]quinoxalinediones” (J Med Chem, 1998)

Key:
MKN-45 = assay: Cytotoxicity of compound against human gastric adenocarcinoma cell line (MKN 45); format: functional, cell-based
Procedure, shortened: (§1)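 MTT assay: compounds dissolved in DMSO at 1 mM (stock), diluted in RPMI-FCS to various concentrations; single-cell suspensions treated at 37 °C, 5% CO2 for 4 days; MTT added for further 4 h, acid–isopropanol added, OD read at 540 nm. Fractional inhibition = 1 − OD sample/control; IC50 from Chou median-effect analysis; mean of triplicate experiments.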

PC-14 = assay: Cytotoxicity of compound against human lung adenocarcinoma cell line (PC14); format: functional, cell-based; procedure, shortened: as §1

Cc1nc2c(n1-c1ccc(Br)cc1)C(=O)c1nccnc1C2=O
IC50 (MKN-45; Homo sapiens, MKN-45): 1.3 µM
IC50 (PC-14; Homo sapiens, PC-14): 45.5 µM

Cc1nc2c([nH]1)C(=O)c1nccnc1C2=O
IC50 (MKN-45; Homo sapiens, MKN-45): 19.8 µM
IC50 (PC-14; Homo sapiens, PC-14): 82.5 µM

Cc1nc2c(nc1C)C(=O)c1nccnc1C2=O
IC50 (MKN-45; Homo sapiens, MKN-45): 16.7 µM
IC50 (PC-14; Homo sapiens, PC-14): 74 µM

O=C1c2nccnc2C(=O)c2nccnc21
IC50 (MKN-45; Homo sapiens, MKN-45): 20.1 µM
IC50 (PC-14; Homo sapiens, PC-14): 76.2 µM

Cc1nc2c(n1C(C)C)C(=O)c1nccnc1C2=O
IC50 (MKN-45; Homo sapiens, MKN-45): 61.1 µM
IC50 (PC-14; Homo sapiens, PC-14): 78.3 µM

CCc1nc2c(nc1C)C(=O)c1nccnc1C2=O
IC50 (MKN-45; Homo sapiens, MKN-45): 13 µM
IC50 (PC-14; Homo sapiens, PC-14): 67.5 µM

CCc1nc2c(nc1CC)C(=O)c1nccnc1C2=O
IC50 (MKN-45; Homo sapiens, MKN-45): 7.61 µM
IC50 (PC-14; Homo sapiens, PC-14): 20.5 µM

Cc1nc2c(n1-c1ccccc1)C(=O)c1nccnc1C2=O
IC50 (MKN-45; Homo sapiens, MKN-45): 22.8 µM
IC50 (PC-14; Homo sapiens, PC-14): 125 µM

O=C1c2nccnc2C(=O)c2nc(-c3ccccc3)c(-c3ccccc3)nc21
IC50 (MKN-45; Homo sapiens, MKN-45): 82.5 µM
IC50 (PC-14; Homo sapiens, PC-14): 120 µM

Cc1nc2c(n1C)C(=O)c1nccnc1C2=O
IC50 (MKN-45; Homo sapiens, MKN-45): 34.1 µM
IC50 (PC-14; Homo sapiens, PC-14): 38.7 µM

COc1cccc2c1C(=O)c1c(O)c3c(c(O)c1C2=O)C[C@@](O)(C(=O)CO)C[C@@H]3O[C@H]1C[C@H](N)[C@H](O)[C@H](C)O1 [DOXORUBICIN]
IC50 (MKN-45; Homo sapiens, MKN-45): 3.13 µM
IC50 (PC-14; Homo sapiens, PC-14): 0.29 µM

CISPLATIN
IC50 (MKN-45; mkn-45): 86.5 µM
IC50 (PC-14; pc-14): 3.87 µM

CCn1c(C)nc2c1C(=O)c1nccnc1C2=O
IC50 (MKN-45; Homo sapiens, MKN-45): 93.1 µM
IC50 (PC-14; Homo sapiens, PC-14): 130 µM
